The source made the active and inactive calls. The calls are words filed in the database; no cut-off is given here. Peptide text beside a SMILES is read from it. * marks the point of attachment. Cbz = O=C(OCc1ccccc1)*
How the values were obtained:
[1] = target: T1, Nuclear factor erythroid 2-related factor 2 (Homo sapiens) (UniProt Q16236); experiment: Activation of NRF2 transcription in human HepG2C8 cells at 10 uM after 6 hrs by luciferase reporter gene assay relative to control; format: cell-based
T1 sequence (whole entry): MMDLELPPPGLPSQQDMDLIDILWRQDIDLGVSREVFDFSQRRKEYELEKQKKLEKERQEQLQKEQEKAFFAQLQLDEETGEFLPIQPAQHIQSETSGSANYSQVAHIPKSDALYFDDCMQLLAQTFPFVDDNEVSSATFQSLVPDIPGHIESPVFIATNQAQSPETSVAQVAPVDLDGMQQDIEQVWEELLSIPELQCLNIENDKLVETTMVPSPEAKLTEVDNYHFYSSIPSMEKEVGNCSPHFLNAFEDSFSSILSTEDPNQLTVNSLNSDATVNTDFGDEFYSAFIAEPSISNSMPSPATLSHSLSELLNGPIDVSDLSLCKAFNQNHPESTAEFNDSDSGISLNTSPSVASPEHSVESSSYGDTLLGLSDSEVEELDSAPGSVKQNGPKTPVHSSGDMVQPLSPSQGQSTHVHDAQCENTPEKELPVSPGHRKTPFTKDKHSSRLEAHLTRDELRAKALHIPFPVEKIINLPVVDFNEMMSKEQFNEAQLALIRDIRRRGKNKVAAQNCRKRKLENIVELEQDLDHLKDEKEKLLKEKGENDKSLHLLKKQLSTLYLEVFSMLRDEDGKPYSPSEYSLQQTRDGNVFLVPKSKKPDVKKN
Method in brief: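 Luciferase reporter in HepG2C8 cells, which are HepG2 stably transfected with an Nrf2 luciferase reporter and grown in MEM. Screened at 10 μM, with dose-response over 2.5−40 μM. Activity expressed as fold of control. tBHQ positive control.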

[2] = system: A549; experiment: Cytotoxicity against human A549 cells assessed as reduction in cell viability after 24 hrs by MTS assay; format: functional, cell-based; conditions: A549, 24 h
Method in brief: (§1)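 Cells seeded at 5 × 10^3/well and cultured overnight, then exposed to compounds for 24 h. Viability read by MTS. Media: SW480 in RPMI1640, A549 in DMEM, MCF7 in MEM. […] Irinotecan positive control.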

[3] = target: T2, Tyrosine-protein phosphatase non-receptor type 1 (Homo sapiens) (UniProt P18031); experiment: Inhibition of recombinant human PTP1B assessed as hydrolysis of p-nitrophenyl phosphate at 25 uM after 30 mins relative to control
T2 sequence (whole entry): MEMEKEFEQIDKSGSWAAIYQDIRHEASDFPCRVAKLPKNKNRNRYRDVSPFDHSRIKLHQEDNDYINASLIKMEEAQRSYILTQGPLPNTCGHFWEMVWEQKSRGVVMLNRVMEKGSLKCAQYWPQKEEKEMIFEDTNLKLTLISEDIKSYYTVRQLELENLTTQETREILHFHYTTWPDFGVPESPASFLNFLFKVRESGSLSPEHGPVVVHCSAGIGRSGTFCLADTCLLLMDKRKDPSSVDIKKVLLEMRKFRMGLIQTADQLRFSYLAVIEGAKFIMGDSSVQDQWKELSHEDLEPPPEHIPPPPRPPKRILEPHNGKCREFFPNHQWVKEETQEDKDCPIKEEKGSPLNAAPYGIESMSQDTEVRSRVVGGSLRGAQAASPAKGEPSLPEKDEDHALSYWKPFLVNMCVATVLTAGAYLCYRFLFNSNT

[4] = system: MCF7; experiment: Cytotoxicity against human MCF7 cells assessed as reduction in cell viability after 24 hrs by MTS assay; format: functional, cell-based; conditions: MCF7, 24 h; method in brief: as §1
[5] = system: SW480; experiment: Cytotoxicity against human SW480 cells assessed as reduction in cell viability after 24 hrs by MTS assay; format: functional, cell-based; conditions: SW480, 24 h; method in brief: as §1
[6] = system: HepG2; experiment: Cytotoxicity against human HepG2 cells assessed as reduction in cell viability after 24 hrs by MTS assay; format: functional, cell-based; conditions: HepG2, 24 h; method in brief: as §1
[7] = target: T3, Tyrosinase (Homo sapiens) (UniProt P14679); experiment: Inhibition of tyrosinase (unknown origin) using L-tyrosine as substrate assessed as oxidation of L-tyrosine at 20 uM after 15 mins
T3 sequence (whole entry): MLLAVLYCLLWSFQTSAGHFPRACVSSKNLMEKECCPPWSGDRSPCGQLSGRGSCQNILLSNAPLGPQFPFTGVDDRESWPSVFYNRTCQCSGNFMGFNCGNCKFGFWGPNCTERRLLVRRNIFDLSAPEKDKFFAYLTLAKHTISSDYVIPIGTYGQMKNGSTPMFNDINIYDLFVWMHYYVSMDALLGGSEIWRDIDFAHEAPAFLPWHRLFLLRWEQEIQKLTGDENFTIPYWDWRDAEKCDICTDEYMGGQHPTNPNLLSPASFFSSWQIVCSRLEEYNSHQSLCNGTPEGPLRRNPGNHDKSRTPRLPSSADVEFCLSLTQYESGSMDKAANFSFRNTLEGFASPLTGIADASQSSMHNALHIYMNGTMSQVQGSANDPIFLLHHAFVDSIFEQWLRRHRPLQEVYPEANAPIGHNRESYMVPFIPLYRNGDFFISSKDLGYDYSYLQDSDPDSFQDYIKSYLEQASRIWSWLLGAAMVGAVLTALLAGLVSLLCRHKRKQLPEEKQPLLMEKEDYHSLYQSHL
Method in brief: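 Tyrosinase at 333 U/mL (stock) in 45 mM sodium phosphate, pH 6.6, with 2 mM L-tyrosine (stock). Incubated 37 °C for 15 min; oxidation read at 492 nm. Screened at 20 μM; dose-response for IC50. Glyasperin C positive control.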

[8] = system: SW480; experiment: (§2) Inhibition of NFkappaB transcription in human SW480 cells at by luciferase reporter gene assay; format: cell-based
Method in brief: (§3)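 SW480 cells (RPMI1640) stably transfected with an NF-κB luciferase reporter. […] MG132 positive control.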

[9] = as §2; format: cell-based; method in brief: as §3
[10] = system: SW480; experiment: Inhibition of NFkappaB transcription in human SW480 cells at 10 uM by luciferase reporter gene assay; format: cell-based; method in brief: as §3
[11] = system: Influenza A virus; experiment: Antiviral activity against Influenza A virus A/WSN/33(H1N1) infected in MDCK cells at 100 uM preincubated with virus for 15 mins followed by cells addition measured at 36 hrs post infection; format: functional, A/WSN/1933(H1N1)
Method in brief: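 MDCK canine kidney cells grown in DMEM and infected with influenza A/WSN/33 (H1N1). Compounds screened at 100 μM. Oseltamivir phosphate served as the positive control.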

[12] = system: RAW264.7; experiment: Antiinflammatory activity in mouse RAW264.7 cells assessed as inhibition of LPS-induced nitric oxide production at 10 uM after 24 hrs by Griess assay; format: functional
Method in brief: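 RAW264.7 cells plated at 1.2 × 10^5/well in RPMI1640 and co-treated with compound and 1 μg/mL LPS for 24 h. Nitrite in medium read with Griess reagent (sulfanilamide/naphthylethylenediamine, phosphoric acid) after 15 min at 37 °C, absorbance 540 nm. […] Curcumin positive control.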

[13] = system: Influenza A virus; experiment: Antiviral activity against Influenza A virus A/WSN/33(H1N1) infected in dog MDCK cells preincubated with virus for 15 mins followed by cells addition measured at 36 hrs post infection; format: functional, organism-based; conditions: A/WSN/1933(H1N1)

## C=CC(C)(C)c1c(O)cc(OC)c2cc(-c3ccc(O)cc3O)c(=O)oc12
[1]
  fold change (FC): 0.88

## COc1c(-c2ccc(O)cc2)oc2cc(O)c(CC=C(C)C)c(O)c2c1=O
[2]
  IC50: 23.1 µM
[3]
  inhibition: 52%
[4]
  IC50: 7.3 µM
[5]
  IC50: 16.1 µM
[6]
  IC50: 10.8 µM

## COc1cc2c(c3oc(=O)c(-c4ccc(O)cc4O)cc13)C(C)(C)C(CO)O2 (stereo unspecified)
[1]
  fold change (FC): 0.88

## COc1cc(/C=C/C(=O)c2ccc(O)cc2O)ccc1O
[7]
  inhibition: Active

## CC1(C)C=Cc2c(ccc3c2OC[C@@H](c2ccc(O)cc2O)C3)O1 [GLABRIDIN]
[8]
  inhibition: Dose-dependent effect
[9]
  IC50: 21.4 µM
[10]
  inhibition: > 30%

## COc1c2c(cc3oc(=O)c(-c4ccc(O)cc4O)cc13)OC(C)(C)CC2
[1]
  fold change (FC): 3.49

## COc1c(CC=C(C)C)c(O)cc2oc(=O)c(-c3ccc(O)cc3O)cc12
[1]
  fold change (FC): 1.72

## CC(C)=CCc1c(O)c(CC=C(C)C)c2occ(-c3ccc(O)cc3)c(=O)c2c1O
[3]
  inhibition: > 95%
[11]
  Activity: >30%

## CC(C)=CCc1c(O)cc2occ(-c3ccc(O)c(O)c3)c(=O)c2c1O
[2]
  IC50: 20.3 µM
[4]
  IC50: 7 µM
[5]
  IC50: 12 µM
[6]
  IC50: 6 µM

## COc1cc2oc(-c3ccc(O)cc3O)cc2c(OC)c1CC=C(C)C
[12]
  inhibition: inactive
[3]
  inhibition: > 90%
[11]
  Activity: >30%

## COc1cc2c(c3oc(=O)c4c5ccc(O)cc5oc4c13)C(C)(C)C(C)O2 (stereo unspecified)
[1]
  fold change (FC): 0.88

## C[C@@H]1O[C@@H](c2c(O)c([C@@H]3O[C@H](COC(=O)CC(C)(O)CC(=O)O)[C@@H](O)[C@H](O)[C@H]3O)c3oc(-c4ccc(O)cc4)cc(=O)c3c2O)[C@H](O)[C@H](O)[C@H]1O (stereo partly specified)
[1]
  fold change (FC): 1.5

## COc1ccc2c(c1)OC1C2COC2=CC(=O)CCC21O (stereo unspecified)
[8]
  inhibition: Dose-dependent effect
[9]
  IC50: 16.9 µM
[3]
  inhibition: inactive
[10]
  inhibition: > 30%

## COc1cc2c(c3oc(-c4ccc(O)cc4O)cc13)C(C)(C)C(C)O2 (stereo unspecified)
[3]
  inhibition: > 90%

## COc1cc2c(c(OC)c1CC=C(C)C)C=C(c1ccc(O)cc1O)CO2
[7]
  inhibition: inactive

## CC(C)=CCc1cc2c(=O)cc(-c3ccc(O)cc3)oc2cc1O
[3]
  inhibition: Active

## C[C@H]1O[C@H](O[C@H]2CC(C)(C)C[C@@H]3C4=CC(=O)[C@H]5[C@]6(C)CC[C@@H](O[C@@H]7O[C@H](C(=O)O)[C@@H](O)[C@H](O)[C@H]7O[C@@H]7O[C@H](C(=O)O)[C@@H](O)[C@H](O)[C@H]7O)C(C)(C)[C@H]6CC[C@]5(C)[C@@]4(C)CC[C@]23C)[C@@H](O)[C@@H](O)[C@@H]1O
[13]
  IC50: 39.6 µM
[1]
  fold change (FC): 1.53
[11]
  Activity: 47%

## CC(C)=CCc1cc(-c2oc3cc(O)cc(O)c3c(=O)c2O)cc(O)c1O
[3]
  inhibition: Active

## COc1cc2c(c3oc(=O)c(-c4ccc(O)cc4O)cc13)C(C)(C)C(C)O2 (stereo unspecified)
[1]
  fold change (FC): 0.88

## COc1c2c(cc3oc(=O)c4c5ccc(O)cc5oc4c13)OC(C)(C)CC2
[1]
  fold change (FC): 3.32

## CC(C)=CCc1cc(-c2oc3cc(O)cc(O)c3c(=O)c2O)ccc1O
[3]
  inhibition: 98%

## O=C1C[C@@H](c2ccc(O)cc2)Oc2cc(O)ccc21
[3]
  inhibition: inactive

## O=C(/C=C/c1ccc(O)cc1)c1ccc(O)cc1O
[1]
  fold change (FC): 5.88
[7]
  inhibition: Active

## COc1cc(O)cc2c1[C@@H]1Oc3c(ccc4c3C=CC(C)(C)O4)[C@@H]1CO2
[8]
  inhibition: Dose-dependent effect
[9]
  IC50: 25.8 µM
[10]
  inhibition: > 30%

## CC1(C)[C@@H](O)CC[C@]2(C)[C@H]3C(=O)C=C4[C@H]5C[C@@](C)(C(=O)O)CC[C@]5(C)CC[C@@]4(C)[C@]3(C)CC[C@@H]12
[3]
  inhibition: 81%
[11]
  Activity: 58%

## CC(C)=CCc1c(O)ccc(-c2coc3c(CC=C(C)C)c(O)cc(O)c3c2=O)c1O
[3]
  inhibition: > 95%
[11]
  Activity: >30%

## COc1cc2c(c(OC)c1CC=C(C)C)C1c3ccc(O)cc3OC1(O)CO2 (stereo unspecified)
[8]
  inhibition: Dose-dependent effect
[9]
  IC50: 24.6 µM
[10]
  inhibition: > 30%

## COc1cc2oc(=O)c(-c3ccc(O)cc3O)cc2c(OC)c1CC=C(C)C
[1]
  fold change (FC): 0.88

## CC(C)C[C@@H](C=O)NC(=O)[C@H](CC(C)C)NC(=O)[C@H](CC(C)C)NC(=O)OCc1ccccc1 [MG-132] (Cbz-Leu-Leu-Leu-aldehyde)
[8]
  inhibition: Dose-dependent effect
[9]
  IC50: 29.5 µM
[10]
  inhibition: 23%

## CC(C)=CCc1c(O)cc2oc(-c3ccc(O)cc3)c(O)c(=O)c2c1O
[3]
  inhibition: 51%

## COc1c(CC=C(C)C)c(O)cc2oc(=O)c3c4ccc(O)cc4oc3c12
[1]
  fold change (FC): 0.88

## CCc1c2c(nc3ccc(OC(=O)N4CCC(N5CCCCC5)CC4)cc13)-c1cc3c(c(=O)n1C2)COC(=O)[C@]3(O)CC [IRINOTECAN]
[2]
  IC50: 0.8 µM
[4]
  IC50: 0.5 µM
[5]
  IC50: 1.4 µM
[6]
  IC50: 0.9 µM

From ChEMBL document CHEMBL3808312, “Bioactive Constituents of Glycyrrhiza uralensis (Licorice): Discovery of the Effective Components of a Traditional Herbal Medicine” (J Nat Prod, 2016)
